Screening data from PubChem.
This is a sample that favours compounds with a hit; in the whole collection about 2.9% have one here.
Dynein cargo inh = inhibitors of GR-EGFP nuclear translocation, primary screen, dynein cargo transport inhibitor project, imaging, high-content, 3617.4 mouse cells; test concentration mostly 20 µM; stimulated with dexamethasone, 1 µM; hits give low values; z-score, hits read low; hit rate 0.47% among 220,000;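 active = plate z-score of nuclear minus cytoplasmic receptor signal below a set negative limit, without overly bright fluorescence or cell loss, cut at about -3.5 in these data, passing the limit was not always enough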;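 also: z-score of nuclear minus cytoplasmic ring GR-EGFP intensity difference per well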
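Buffer or medium: tet-free medium with charcoal-stripped serum / Also added: dexamethasone agonist, 1.0 µM final, for 30 min / Timing: induction 48 h, compound 1 h, agonist 30 min / Measured by: high-content fluorescence imaging after fixation / Read-out: nuclear-to-cytoplasmic GR-EGFP distribution per well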
MEKK2wt PB1 HTS = modulators of MEK5 binding to wildtype MEKK2, primary screen, biochemical, multiplex bead flow cytometry, Alexa488-MEK5; Mitogen-activated protein kinase kinase kinase 2 (Homo sapiens), Q9Y2U5; Alexa488-MEK5 binding to MEKK2 WT; actives lie on both sides; binding response (% of control), % at 10 µM; hit rate 1.1% among 290,000; in the data active = binding response below about 67% or above about 130%
Beta2AR agonist = beta2AR agonists driving receptor internalization, primary screen, cell-based, FAP fluorogen, flow cytometry; Beta-2 adrenergic receptor (Homo sapiens), P07550; Am2.2-beta2AR cells; response, % (test concentration not listed); hit rate 0.43% among 340,000;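 active = response above a set limit, near 3 SD of response in nonfluorescent compounds, cut at about 42% in these data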
MEKK2 mut-MEK5 = MEK5 binding signal on mutant MEKK2 PB1, primary screen, biochemical, multiplex bead flow cytometry, Alexa488-MEK5; Alexa488-MEK5 binding to MEKK2 mutant; AID 1530, 2009; percent response, % at 10 µM; hit rate 0.35% among 290,000; in the data active = percent response above about 24%, passing the limit was not always enough
MEKK3 PB1 HTS = modulators of MEKK3-MEK5 PB1 binding, primary screen, biochemical, wildtype MEKK3, multiplex bead flow cytometry, Alexa488-MEK5; bead-based flow cytometry, Alexa488-MEK5 binding to MEKK3; actives lie on both sides; 0 = blocked by unlabeled MEK5, 100 = vehicle; binding response (% of control), % at 10 µM; hit rate 1.4% among 290,000;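 active = binding response more than 3 SD above or below the average of its plate-row segment, actives on both sides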;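 also: Alexa488 bead fluorescence after subtracting the streptavidin-only scavenger bead signal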
ATG4B inhibitor = ATG4B protease inhibitors, primary screen, biochemical, fluorescence, uHTS | Cysteine protease ATG4B (Homo sapiens), Q9Y4P1 | ATG4B cleavage of LC3-PLA2, NBD-HPC fluorescence, 1 h | AID 504462, 2011 | hit rate 0.51% among 340,000 | inhibition, % at 8.33 µM; in the data active = inhibition above about 40%
Target sequence (Q9Y4P1 whole entry, looked up): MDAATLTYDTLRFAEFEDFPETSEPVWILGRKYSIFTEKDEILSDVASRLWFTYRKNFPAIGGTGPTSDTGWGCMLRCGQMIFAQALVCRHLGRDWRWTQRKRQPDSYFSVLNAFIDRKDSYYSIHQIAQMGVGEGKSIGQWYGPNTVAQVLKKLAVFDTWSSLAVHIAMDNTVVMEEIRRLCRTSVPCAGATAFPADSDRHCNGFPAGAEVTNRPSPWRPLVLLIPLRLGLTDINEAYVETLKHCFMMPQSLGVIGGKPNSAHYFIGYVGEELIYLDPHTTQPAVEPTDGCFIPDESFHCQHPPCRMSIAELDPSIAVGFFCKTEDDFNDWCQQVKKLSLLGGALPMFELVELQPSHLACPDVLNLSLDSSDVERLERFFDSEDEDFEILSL
ATG4B conf = ATG4B protease inhibitors, retest, confirmation, biochemical, fluorescence, single concentration; shares compounds with ATG4B inhibitor; ATG4B protease fluorescent substrate cleavage assay; inhibition, % at 8.33 µM; hit rate 92% among 320; in the data active = inhibition above about 39%
PLA2 counter = PLA2 enzyme inhibition, counter-screen for ATG4B inhibitor project, biochemical, single concentration, uHTS hits; inhibition, % at 8.33 µM; hit rate 66% among 1,600; purified PLA2, NBD-C6-HPC fluorescence, 45 min; shares compounds with ATG4B inhibitor; in the data active = inhibition above about 50%
Target sequence (P04054 whole entry, looked up): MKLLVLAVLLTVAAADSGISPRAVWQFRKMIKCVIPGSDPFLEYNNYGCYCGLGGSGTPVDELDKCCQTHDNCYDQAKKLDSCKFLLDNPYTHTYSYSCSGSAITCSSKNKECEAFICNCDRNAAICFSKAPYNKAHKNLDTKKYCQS
Active calls of the source: *; x = not tested or not shown; ! = a repeat was not active.

SMILES	Dynein cargo inh	MEKK2wt PB1 HTS	Beta2AR agonist	MEKK2 mut-MEK5	MEKK3 PB1 HTS	ATG4B inhibitor	PLA2 counter	others
CC(=O)Nc1ccc(C(=O)Nc2ccc(S(=O)(=O)Nc3nccc(C)n3)cc2)cc1	x	102	-6	4	104	1	x
CC(=O)OCc1cc(-c2nc3ccccc3[nH]c2=O)nn1-c1ccc(Cl)cc1	-0.3	95	-14	4	103	3	x
Cc1cccc(N2C(=O)CN(Cc3sccc3C)C2=S)c1	0.68	97	9	-2	100	88*	92*
O=C(O)c1cc(-c2ccco2)nc2ccc(Br)cc12	-0.74	118	3	16	114	78*!	23	ATG4B conf=65*
CCOc1cc(CNCc2ccccn2)cc(Cl)c1OC	-0.93	96	-3	-3	87	-6	x
Cc1cc(-c2ccccc2)n(-c2ccc(C(=O)NC(C)C)cc2)n1	0.02	112	-15	4	107	-3	x
Cc1nn2c(NC(C)C)c3c(nc2c1-c1ccccc1)CCC3	0.41	98	-15	0	98	2	x
N#Cc1c(NC(=O)C2CC(c3ccccc3Cl)=NO2)sc2c1CCC2 (stereo not drawn)	-0.078	93	4	-4	88	51*	35	ATG4B conf=63*
CC1CCCC(C)N1C(=O)COc1ccc(C(=O)Nc2ccccc2N2CCOCC2)cc1 (stereo not drawn)	-0.65	98	2	-5	100	17	x
CC(C)(O)c1ccccc1CC[C@@H](SCC1(CC(=O)O)CC1)c1cccc(/C=C/c2ccc3ccc(Cl)cc3n2)c1	x	94	-2	0	107	92*	92*
COc1ccc(-n2nc3c(N4CCC(C(=O)N5CCC(C)CC5)CC4)nnc(C)c3c2C)cc1	x	476*	-8	920*	139*	68*	75*
Cc1ccc(C(=O)/C=C/c2c[nH]c3ccccc23)cc1	0.55	102	9	-3	101	20	x
COc1ccc(C=NNc2ccc(S(=O)(=O)Nc3ccccc3C(=O)O)cc2[N+](=O)[O-])c(OC)c1	x	x	-10	x	x	48*	49
CCOC(=O)c1cn(Cc2c(C)c(C)c(C)c(C)c2C)nn1	-0.24	98	-3	-2	101	61*	59*
[O-]/[N+](=N\Nc1ccc(Cl)cc1)c1ccccc1	x	x	4	x	x	6	x
O=c1c2ccccc2nc(SCc2nnc(-c3ccccc3)o2)n1-c1ccc(F)cc1F	-0.75	94	-4	-10	96	62*	69*
Cc1ccc(Oc2cc(NC(=O)CCCn3nc([N+](=O)[O-])c(Cl)c3C)cc([N+](=O)[O-])c2)cc1	-0.42	108	3	-1	94	89*	92*
O=C(NCc1ccc(Cl)cc1)c1ccccc1CCc1ccccc1	0.59	102	0	9	93	55*	53*
Cc1cc([N+](=O)[O-])nn1CCCC(=O)Nc1cc(Oc2ccc(F)cc2)cc([N+](=O)[O-])c1	-0.43	109	-4	2	109	61*	62*
COc1cc(OC)c(C2Nc3ccccc3NC3=C2C(=O)CC(C)(C)C3)cc1OC (stereo not drawn)	x	111	-5	7	109	0	x
Cc1cccc(NC(=O)c2nc[nH]c2C(=O)N2CCC(C)CC2)c1	x	x	-10	x	x	-11	x
COc1ccc(/C=C2\COc3ccccc3C2=O)cc1OC	-3.4	89	12	-3	89	5	x
CC1CCCCC1NCC#CCOc1ccc(Cl)cc1 (stereo not drawn)	0.24	116	11	5	104	16	x
NC(=O)c1ccc(NCC2COc3ccccc3O2)c([N+](=O)[O-])c1 (stereo not drawn)	-0.68	98	-6	-1	101	82*	79*
Cn1c(COc2ccc(Br)cc2)nnc1SC1CCc2ccccc2C1=O (stereo not drawn)	-0.8	103	-2	1	104	50*	62*
SMILES	Dynein cargo inh	MEKK2wt PB1 HTS	Beta2AR agonist	MEKK2 mut-MEK5	MEKK3 PB1 HTS	ATG4B inhibitor	PLA2 counter	others
Cc1cc([N+](=O)[O-])nn1CCCC(=O)Nc1cc(Oc2ccccc2)cc([N+](=O)[O-])c1	-0.38	94	-3	-2	93	55*	58*
CCC1=NN(C(=O)CCc2ccccc2)C(O)(C(F)(F)F)C1 (stereo not drawn)	-0.46	95	-13	-5	92	-9	x
Cc1cc(N2CCN(C)CC2)nc2ccc(NC(=S)N3CCCCC3)cc12	-1.4	125	-1	9	101	27	x
Cc1ccc(-c2nnc(Nc3ccc(CC(N)=O)cc3)c3ccccc23)cc1S(N)(=O)=O	x	98	-2	3	99	88*	89*
Cc1nnc(-n2ncc(C#N)c2N)c2nn(-c3cccc(Cl)c3)c(C)c12	0.66	97	-14	2	95	-7	x
c1ccc(CSc2nnc(-c3cccs3)n2Cc2ccco2)cc1	-1	90	-2	0	84	58*	60*
NS(=O)(=O)c1ccc(NC(=O)COC(=O)COc2ccc3ccccc3c2)cc1	0.25	102	-2	-3	105	-9	x
Nc1nc2c([N+](=O)[O-])cccc2s1	-0.41	96	8	-4	99	0	x
NC(=O)Cc1ccc(C(=O)c2ccc(Cl)cc2)s1	1.3	91	5	-4	92	57*	51*
CCN1CCN(c2nc3c(C)cccn3c(=O)c2/C=C(\C#N)S(=O)(=O)c2ccccc2)CC1	0.52	104	0	11	106	50*	52*
NC(=O)C1Cc2ccccc2CN1C(=O)c1cc(C2CC2)nn1-c1ccccc1 (stereo not drawn)	x	x	-17	x	x	92*	92*
Cc1ccc(-c2cc(C(=O)NCc3cccs3)no2)cc1	1.5	105	2	5	104	7	x
O=C(CCC1CCCCC1)Nc1ccccc1-c1ccccc1	-0.74	103	4	2	104	53*	54*
CCOC(=O)c1cnc(SC)nc1Oc1cccc(NS(=O)(=O)c2ccc(C)cc2)c1	-0.45	90	1	-6	92	-14	x
COc1ccc(NS(=O)(=O)c2cc(NS(=O)(=O)c3cc(C(=O)O)ccc3OC)ccc2C)cc1	x	x	-7	x	x	4	x
